For assay [1], the system named is Staphylococcus aureus. Kind of assay: Compound is evaluated for cross resistance with DNA gyrase subunit A or B against Staphylococcus aureus 337-113 (norfloxacin-resistant). The class given is functional. In short, it runs like this: (§1)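 Aerobic MIC by 2-fold dilution on brain–heart infusion agar; values in µg/mL.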
Assay [2] has as its system Staphylococcus aureus. Kind of assay: Compound is evaluated for cross resistance with DNA gyrase subunit A or B against Staphylococcus aureus 45. The class given is functional. The procedure, abridged:
as §1

The subject of assay [3] is Staphylococcus aureus. Kind of assay: Compound is evaluated for cross resistance with DNA gyrase subunit A or B against Staphylococcus aureus 730A. Type of assay: functional. In short, it runs like this: as §1
In assay [4] the test system is Staphylococcus aureus. Kind of assay: Compound is evaluated for cross resistance with DNA gyrase subunit A or B against Staphylococcus aureus 45CR-1 (coumermycin resistant). Type of assay: functional. In short, it runs like this: as §1
Assay [5] has as its target DNA-directed RNA polymerase subunit beta (Escherichia coli K-12) (UniProt P0A8V2). Kind of assay: Percent inhibition at a concentration of 100 ug/mL of RNA polymerase isolated from Escherichia coli K12 (Sigma).
Assay [6] deals with Bacteroides thetaiotaomicron. In words: Minimum inhibitory concentration against Bacteroides thetaiotaomicron ATCC 29741; 0.2-0.8. Type of assay: functional. In short, it runs like this: (§2)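 Anaerobic MICs by 2-fold dilution in Wilkens-Chalgren broth, reported in micrograms/milliliter.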
For assay [7], the system named is Bacteroides fragilis. Kind of assay: Minimum inhibitory concentration against Bacteroides fragilis ATCC 25285; 0.1-0.8. The class given is functional. In short, it runs like this:
as §2

For assay [8], the system named is Clostridioides difficile. In words: Minimum inhibitory concentration against Clostridium difficile ATCC 9689; 1.6-3.1. The class given is functional. In short, it runs like this:
as §2

Assay [9] concerns Clostridium perfringens. In words: Minimum inhibitory concentration against Clostridium perfringens ATCC 13124; 0.05-0.1. The class given is functional. The procedure, abridged:
(§3)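 Anaerobic MIC by 2-fold dilution in Wilkens-Chalgren broth; values in µg/mL.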

Assay [10] concerns Staphylococcus aureus. Kind of assay: Minimum inhibitory concentration (MIC) against the cell line Staphylococcus aureus A5177. The class given is functional. The procedure, abridged:
(§4)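 Aerobic MICs by 2-fold dilution on brain–heart infusion agar, reported in micrograms/milliliter.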

Assay [11] deals with Clostridium perfringens. Kind of assay: Minimum inhibitory concentration against Clostridium perfringens ATCC 13124. The class given is functional. In short, it runs like this: as §3
The test system of assay [12] is Staphylococcus aureus. Kind of assay: Minimum inhibitory concentration (MIC) against the cell line Staphylococcus aureus ATCC 6538P. The class given is functional. In short, it runs like this: as §4
Assay [13] concerns Clostridioides difficile. Kind of assay: Minimum inhibitory concentration against Clostridium difficile ATCC 9689. Type of assay: functional. The procedure, abridged:
as §2

For assay [14], the system named is Micrococcus luteus. Kind of assay: Minimum inhibitory concentration (MIC) against the cell line Micrococcus luteus ATCC 4698. The class given is functional. In short, it runs like this:
as §4

For assay [15], the system named is Bacteroides fragilis. In words: Compound is evaluated for cross resistance with DNA gyrase subunit A or B against Bacteroides fragilis ATCC 25285. Type of assay: functional.
Assay [16] has as its system Streptococcus equinus. Kind of assay: Minimum inhibitory concentration (MIC) against the cell line Streptococcus bovis A5169. Type of assay: functional. In short, it runs like this: as §4
For assay [17], the system named is Bacteroides thetaiotaomicron. In words: Minimum inhibitory concentration against Bacteroides thetaiotaomicron ATCC 29741. Type of assay: functional. The procedure, abridged:
as §2

In assay [18] the test system is Escherichia coli. Kind of assay: Minimum inhibitory concentration (MIC) against the cell line Escherichia coli H560. Type of assay: functional. The procedure, abridged: as §4
For assay [19], the system named is Pseudomonas aeruginosa. In words: Minimum inhibitory concentration (MIC) against the cell line Pseudomonas aeruginosa A5007. Type of assay: functional. The procedure, abridged:
as §4

The subject of assay [20] is Staphylococcus epidermidis. In words: Minimum inhibitory concentration (MIC) against the strain Staphylococcus epidermidis 3519.
Assay [21] has as its system Staphylococcus aureus. Kind of assay: Minimum inhibitory concentration (MIC) against the cell line Staphylococcus aureus 45. The class given is functional. In short, it runs like this:
as §4

Assay [22] has as its system Escherichia coli. Kind of assay: Minimum inhibitory concentration (MIC) against the cell line Escherichia coli juhl. The class given is functional. In short, it runs like this: as §4
Assay [23] deals with Streptococcus pyogenes. In words: Minimum inhibitory concentration (MIC) against the cell line Streptococcus pyogenes EES61. Type of assay: functional. In short, it runs like this: as §4
Assay [24] has as its system Bacteroides fragilis. In words: Minimum inhibitory concentration against Bacteroides fragilis ATCC 25285. Type of assay: functional. In short, it runs like this: as §2
Assay [25] relates to Staphylococcus aureus. In words: Minimum inhibitory concentration (MIC) against the cell line Staphylococcus aureus CMX 686B. Type of assay: functional. In short, it runs like this: as §4
Assay [26] has as its system Bacteroides fragilis. Kind of assay: Compound is evaluated for cross resistance with DNA gyrase subunit A or B against Bacteroides fragilis TirR (tirandamycin resistant). The class given is functional.

Results on four compounds are retold here after ChEMBL document CHEMBL1124461, “Aromatic dienoyl tetramic acids. Novel antibacterial agents with activity against anaerobes and staphylococci” (J Med Chem, 1989).

Structures are written as SMILES. Converted amounts (≈) assume the structure as drawn.

What is called inhibition is the share of the control response that was lost under treatment. Read a low inhibition as little suppression.

Sequence of DNA-directed RNA polymerase subunit beta (Escherichia coli K-12) (P0A8V2 whole entry, looked up): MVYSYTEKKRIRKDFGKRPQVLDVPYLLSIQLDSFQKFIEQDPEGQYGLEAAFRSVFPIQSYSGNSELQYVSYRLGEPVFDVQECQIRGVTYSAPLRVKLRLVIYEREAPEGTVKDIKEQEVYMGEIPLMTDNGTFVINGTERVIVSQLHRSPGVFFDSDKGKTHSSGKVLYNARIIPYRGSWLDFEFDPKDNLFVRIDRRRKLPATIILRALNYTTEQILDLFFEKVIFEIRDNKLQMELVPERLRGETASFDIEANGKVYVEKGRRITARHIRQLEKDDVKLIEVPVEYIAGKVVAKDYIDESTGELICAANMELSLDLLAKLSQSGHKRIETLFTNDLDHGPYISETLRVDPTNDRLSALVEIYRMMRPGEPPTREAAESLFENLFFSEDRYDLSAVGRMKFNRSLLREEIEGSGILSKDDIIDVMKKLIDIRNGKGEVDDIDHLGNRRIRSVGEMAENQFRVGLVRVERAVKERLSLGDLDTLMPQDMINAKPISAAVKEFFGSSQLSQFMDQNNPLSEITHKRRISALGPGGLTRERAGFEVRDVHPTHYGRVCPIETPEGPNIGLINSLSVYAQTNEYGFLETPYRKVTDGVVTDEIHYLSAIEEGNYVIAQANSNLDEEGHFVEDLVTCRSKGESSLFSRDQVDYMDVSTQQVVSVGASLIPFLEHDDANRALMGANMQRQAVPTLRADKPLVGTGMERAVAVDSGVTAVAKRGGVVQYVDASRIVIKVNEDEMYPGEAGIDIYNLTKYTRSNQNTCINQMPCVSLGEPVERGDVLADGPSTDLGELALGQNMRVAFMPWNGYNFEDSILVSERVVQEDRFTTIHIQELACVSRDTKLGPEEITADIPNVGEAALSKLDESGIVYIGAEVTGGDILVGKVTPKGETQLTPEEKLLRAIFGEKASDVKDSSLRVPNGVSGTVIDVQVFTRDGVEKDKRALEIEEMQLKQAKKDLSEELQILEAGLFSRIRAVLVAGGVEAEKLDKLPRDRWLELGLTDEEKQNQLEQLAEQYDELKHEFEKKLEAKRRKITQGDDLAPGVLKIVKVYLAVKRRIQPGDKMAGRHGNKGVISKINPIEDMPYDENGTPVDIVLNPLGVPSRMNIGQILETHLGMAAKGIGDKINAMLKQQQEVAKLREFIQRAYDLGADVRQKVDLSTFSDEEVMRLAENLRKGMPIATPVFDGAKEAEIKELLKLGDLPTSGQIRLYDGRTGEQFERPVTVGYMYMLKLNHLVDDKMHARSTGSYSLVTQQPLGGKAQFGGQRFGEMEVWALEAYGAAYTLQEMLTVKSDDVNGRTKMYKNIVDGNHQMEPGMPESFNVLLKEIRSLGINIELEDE

Take `CN1CCN(c2cc3c(cc2F)c(=O)c(C(=O)O)cn3-c2ccc(F)cc2)CC1` [DIFLOXACIN]: the MIC in assay [1] amounted to 4 µg/mL (≈ 10 µM); in assay [2], 0.25 µg/mL (≈ 0.626 µM); in [3], 0.25 µg/mL (≈ 0.626 µM); in [4], 0.25 µg/mL (≈ 0.626 µM).

As for `CC(/C=C/C(O)=C1\C(=O)CNC1=O)=C\[C@@H](C)C1OC2(C)OC(C(=O)[C@@H]3O[C@@]32C)C1C` (stereo not given in full), in [5], the inhibition came out at 50%. For the same compound, the MIC in assay [6] was 0.2 µg/mL (≈ 0.479 µM); in [7], 0.1 µg/mL (≈ 0.24 µM); in assay [8] it was 1.6 µg/mL (≈ 3.83 µM); in assay [9], no more than 0.05 µg/mL.

In the case of `CO[C@@H]1[C@@H](OC(=O)c2ccc(C)[nH]2)[C@@H](O)[C@@H](Oc2ccc3c(O)c(NC(=O)c4c[nH]c(C(=O)Nc5c(O)c6ccc(O[C@H]7OC(C)(C)[C@H](OC)[C@@H](OC(=O)c8ccc(C)[nH]8)[C@H]7O)c(C)c6oc5=O)c4C)c(=O)oc3c2C)OC1(C)C` [COUMERMYCIN], the MIC turned out to be 0.008 µg/mL (≈ 0.00721 µM) in assay [1], 0.008 µg/mL (≈ 0.00721 µM) in assay [2], 0.008 µg/mL (≈ 0.00721 µM) in assay [3] and 4 µg/mL (≈ 3.6 µM) in assay [4].

For `CC(/C=C/C(=O)C1=C(O)CN(C)C1=O)=C\c1ccc2ccccc2c1`, the MIC in assay [10] was 1.56 µg/mL (≈ 4.68 µM); in [11], 2 µg/mL (≈ 6 µM); in [12], 1.56 µg/mL (≈ 4.68 µM); in [13], less than 0.5 µg/mL; in [14], 1.56 µg/mL (≈ 4.68 µM); in [15], 0.5 µg/mL (≈ 1.5 µM). Further, the MIC turned out to be 200 µg/mL (≈ 600 µM) in assay [16]; 31 µg/mL (≈ 93 µM) in assay [17]; 200 µg/mL (≈ 600 µM) in assay [18]; 0.25 µg/mL (≈ 0.75 µM) in [1]; 100 µg/mL (≈ 300 µM) in assay [19]; 1.56 µg/mL (≈ 4.68 µM) in assay [20]. The MIC in assay [2] was 0.25 µg/mL (≈ 0.75 µM); in [21], 1.56 µg/mL (≈ 4.68 µM); in assay [22], 200 µg/mL (≈ 600 µM); in assay [3], 0.25 µg/mL (≈ 0.75 µM); in [4] it was 0.25 µg/mL (≈ 0.75 µM); in assay [23], 50 µg/mL (≈ 150 µM). The MIC in assay [24] was less than 0.5 µg/mL; in [25] it was 1.56 µg/mL (≈ 4.68 µM); in assay [26], 0.5 µg/mL (≈ 1.5 µM). The same compound had an inhibition in assay [5] of 12.3%.
